Reference: ChEMBL document CHEMBL4020710, “Discovery and evaluation of the hybrid of bromophenol and saccharide as potent and selective protein tyrosine phosphatase 1B inhibitors” (Eur J Med Chem, 2017)
The source made the active and inactive calls. The calls are words filed in the database; no cut-off is given here.

Experiments:
[1] = target: T1, Tyrosine-protein phosphatase non-receptor type 1 (Homo sapiens, UniProt P18031); experiment: Inhibition of recombinant PTP1B (unknown origin) using p-NPP as substrate after 30 mins by UV-spectroscopic analysis
T1 sequence (P18031 whole entry): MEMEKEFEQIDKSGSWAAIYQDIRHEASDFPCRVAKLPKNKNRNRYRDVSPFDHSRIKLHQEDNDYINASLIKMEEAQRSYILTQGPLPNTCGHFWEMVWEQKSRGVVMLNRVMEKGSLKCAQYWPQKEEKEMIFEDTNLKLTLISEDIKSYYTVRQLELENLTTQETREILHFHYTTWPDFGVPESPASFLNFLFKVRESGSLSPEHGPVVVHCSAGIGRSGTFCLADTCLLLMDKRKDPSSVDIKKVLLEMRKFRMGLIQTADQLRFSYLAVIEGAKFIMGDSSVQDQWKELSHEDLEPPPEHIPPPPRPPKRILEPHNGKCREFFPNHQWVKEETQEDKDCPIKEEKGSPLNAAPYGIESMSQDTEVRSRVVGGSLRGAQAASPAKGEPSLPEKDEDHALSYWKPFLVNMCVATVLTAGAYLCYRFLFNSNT

[2] = target: T2, Tyrosine-protein phosphatase non-receptor type 1 (Homo sapiens) (UniProt P18031); experiment: Inhibition of recombinant PTP1B (unknown origin) at 10 uM using p-NPP as substrate after 30 mins by UV-spectroscopic analysis
T2 sequence (whole entry): T1 sequence (P18031 whole entry)

[3] = target: T3, Tyrosine-protein phosphatase non-receptor type 2 (Homo sapiens, UniProt P17706); experiment: Inhibition of TCPTP (unknown origin)
T3 sequence (P17706 whole entry): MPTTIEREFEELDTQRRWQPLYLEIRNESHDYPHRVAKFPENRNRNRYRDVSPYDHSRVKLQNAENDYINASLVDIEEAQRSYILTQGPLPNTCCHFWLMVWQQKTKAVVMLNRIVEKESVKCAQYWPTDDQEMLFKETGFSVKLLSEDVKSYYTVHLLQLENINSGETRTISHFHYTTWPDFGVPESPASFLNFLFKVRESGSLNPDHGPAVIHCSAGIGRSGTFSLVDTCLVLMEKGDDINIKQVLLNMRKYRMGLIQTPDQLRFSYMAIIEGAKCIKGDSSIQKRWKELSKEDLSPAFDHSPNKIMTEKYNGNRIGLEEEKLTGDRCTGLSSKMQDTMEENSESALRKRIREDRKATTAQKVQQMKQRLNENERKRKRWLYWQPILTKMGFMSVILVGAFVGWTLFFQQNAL

[4] = target: T4, Tyrosine-protein phosphatase non-receptor type 11 (Homo sapiens, UniProt Q06124); experiment: Inhibition of SHP2 (unknown origin)
T4 sequence (Q06124 whole entry): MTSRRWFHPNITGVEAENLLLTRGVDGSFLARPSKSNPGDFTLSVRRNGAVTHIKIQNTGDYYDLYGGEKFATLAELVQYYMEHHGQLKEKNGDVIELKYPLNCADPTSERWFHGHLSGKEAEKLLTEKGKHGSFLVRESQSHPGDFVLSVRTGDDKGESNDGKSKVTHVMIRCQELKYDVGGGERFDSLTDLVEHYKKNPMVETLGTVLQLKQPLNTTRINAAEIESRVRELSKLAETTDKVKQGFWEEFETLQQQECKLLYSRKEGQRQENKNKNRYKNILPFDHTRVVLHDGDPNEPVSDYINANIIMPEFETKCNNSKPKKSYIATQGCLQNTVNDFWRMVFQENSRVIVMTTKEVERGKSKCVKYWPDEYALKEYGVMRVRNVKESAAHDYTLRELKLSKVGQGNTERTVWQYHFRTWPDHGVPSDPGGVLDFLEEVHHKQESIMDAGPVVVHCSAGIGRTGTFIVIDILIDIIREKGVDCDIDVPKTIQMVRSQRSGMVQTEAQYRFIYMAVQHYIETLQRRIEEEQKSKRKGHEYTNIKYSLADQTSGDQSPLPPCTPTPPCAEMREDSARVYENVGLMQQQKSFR

[5] = target: T5, Receptor-type tyrosine-protein phosphatase F (Homo sapiens, UniProt P10586); experiment: Inhibition of PTPLAR (unknown origin)
Homo sapiens = species: Homo sapiens; experiment: Selectivity ratio of IC50 for TCPTP (unknown origin) to IC50 for recombinant PTP1B (unknown origin)
[6] = target: T2, Tyrosine-protein phosphatase non-receptor type 1 (Homo sapiens); experiment: Competitive inhibition of PTP1B (unknown origin) using p-NPP as substrate after 30 mins by Lineweaver-Burk plot analysis
[7] = target: T2, Tyrosine-protein phosphatase non-receptor type 1 (Homo sapiens); experiment: Binding affinity to human PTP1B (1 to 321 residues) at 50 uM by SPR assay
[8] = Drug uptake in mouse C2C12 cells at 10 uM after 8 hrs by HPLC analysis; type: ADME, cell-based; conditions: c2c12, 8 h
In short: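 C2C12 myotubes were exposed to 10 μM for 8 h, with DMSO-treated cells as the control. The medium was then removed and the cells disrupted. An equal amount of internal standard was added, cell debris was removed by filtration, and intracellular compound was quantified by HPLC.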

[9] = target: T6, Tyrosine-protein phosphatase non-receptor type 1 (Mus musculus) (UniProt P35821); experiment: Inhibition of PTP1B in mouse C2C12 cells assessed as increase in IRS1 phosphorylation at Y632 residues at 0.25 to 1 uM after 8 hrs by Western blot analysis; type: cell-based
T6 sequence (whole entry): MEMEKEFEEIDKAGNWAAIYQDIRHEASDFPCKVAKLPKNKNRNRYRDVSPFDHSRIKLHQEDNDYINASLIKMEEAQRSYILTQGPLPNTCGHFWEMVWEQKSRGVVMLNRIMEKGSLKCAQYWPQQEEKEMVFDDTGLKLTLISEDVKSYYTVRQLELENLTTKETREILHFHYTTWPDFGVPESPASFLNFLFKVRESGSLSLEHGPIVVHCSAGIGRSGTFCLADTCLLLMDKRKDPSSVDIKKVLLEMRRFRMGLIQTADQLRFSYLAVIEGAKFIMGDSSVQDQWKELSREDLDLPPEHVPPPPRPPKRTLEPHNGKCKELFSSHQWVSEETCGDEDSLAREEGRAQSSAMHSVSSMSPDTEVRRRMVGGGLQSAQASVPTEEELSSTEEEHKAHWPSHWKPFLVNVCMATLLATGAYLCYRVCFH

[10] = target: T6, Tyrosine-protein phosphatase non-receptor type 1 (Mus musculus); experiment: Inhibition of PTP1B in mouse C2C12 cells assessed as increase in Akt phosphorylation at S473 residues in mouse C2C12 cells at 0.1 to 1 uM after 8 hrs by Western blot analysis; type: cell-based
C2C12 [11] = experiment: Effect on total IRbeta in mouse C2C12 cells at 0.1 to 1 uM after 8 hrs by Western blot analysis; type: ADME, cell-based; conditions: c2c12, 8 h
C2C12 [12] = experiment: Effect on total Akt in mouse C2C12 cells at 0.1 to 1 uM after 8 hrs by Western blot analysis; type: ADME, cell-based; conditions: c2c12, 8 h
[13] = target: T5, Receptor-type tyrosine-protein phosphatase F; experiment: Inhibition of PTPLAR (unknown origin) at 20 ug/ml
[14] = target: T6, Tyrosine-protein phosphatase non-receptor type 1 (Mus musculus); experiment: Inhibition of PTP1B in mouse C2C12 cells assessed as increase in IRbeta phosphorylation at Y1146 residues in mouse C2C12 cells at 0.1 to 1 uM after 8 hrs by Western blot analysis; type: cell-based
C2C12 (Mus musculus) = experiment: Drug absorption in mouse C2C12 myotubes assessed per million cells at 10 uM after 8 hrs by HPLC analysis; conditions: c2c12, 8 h

T5 sequence (P10586 whole entry): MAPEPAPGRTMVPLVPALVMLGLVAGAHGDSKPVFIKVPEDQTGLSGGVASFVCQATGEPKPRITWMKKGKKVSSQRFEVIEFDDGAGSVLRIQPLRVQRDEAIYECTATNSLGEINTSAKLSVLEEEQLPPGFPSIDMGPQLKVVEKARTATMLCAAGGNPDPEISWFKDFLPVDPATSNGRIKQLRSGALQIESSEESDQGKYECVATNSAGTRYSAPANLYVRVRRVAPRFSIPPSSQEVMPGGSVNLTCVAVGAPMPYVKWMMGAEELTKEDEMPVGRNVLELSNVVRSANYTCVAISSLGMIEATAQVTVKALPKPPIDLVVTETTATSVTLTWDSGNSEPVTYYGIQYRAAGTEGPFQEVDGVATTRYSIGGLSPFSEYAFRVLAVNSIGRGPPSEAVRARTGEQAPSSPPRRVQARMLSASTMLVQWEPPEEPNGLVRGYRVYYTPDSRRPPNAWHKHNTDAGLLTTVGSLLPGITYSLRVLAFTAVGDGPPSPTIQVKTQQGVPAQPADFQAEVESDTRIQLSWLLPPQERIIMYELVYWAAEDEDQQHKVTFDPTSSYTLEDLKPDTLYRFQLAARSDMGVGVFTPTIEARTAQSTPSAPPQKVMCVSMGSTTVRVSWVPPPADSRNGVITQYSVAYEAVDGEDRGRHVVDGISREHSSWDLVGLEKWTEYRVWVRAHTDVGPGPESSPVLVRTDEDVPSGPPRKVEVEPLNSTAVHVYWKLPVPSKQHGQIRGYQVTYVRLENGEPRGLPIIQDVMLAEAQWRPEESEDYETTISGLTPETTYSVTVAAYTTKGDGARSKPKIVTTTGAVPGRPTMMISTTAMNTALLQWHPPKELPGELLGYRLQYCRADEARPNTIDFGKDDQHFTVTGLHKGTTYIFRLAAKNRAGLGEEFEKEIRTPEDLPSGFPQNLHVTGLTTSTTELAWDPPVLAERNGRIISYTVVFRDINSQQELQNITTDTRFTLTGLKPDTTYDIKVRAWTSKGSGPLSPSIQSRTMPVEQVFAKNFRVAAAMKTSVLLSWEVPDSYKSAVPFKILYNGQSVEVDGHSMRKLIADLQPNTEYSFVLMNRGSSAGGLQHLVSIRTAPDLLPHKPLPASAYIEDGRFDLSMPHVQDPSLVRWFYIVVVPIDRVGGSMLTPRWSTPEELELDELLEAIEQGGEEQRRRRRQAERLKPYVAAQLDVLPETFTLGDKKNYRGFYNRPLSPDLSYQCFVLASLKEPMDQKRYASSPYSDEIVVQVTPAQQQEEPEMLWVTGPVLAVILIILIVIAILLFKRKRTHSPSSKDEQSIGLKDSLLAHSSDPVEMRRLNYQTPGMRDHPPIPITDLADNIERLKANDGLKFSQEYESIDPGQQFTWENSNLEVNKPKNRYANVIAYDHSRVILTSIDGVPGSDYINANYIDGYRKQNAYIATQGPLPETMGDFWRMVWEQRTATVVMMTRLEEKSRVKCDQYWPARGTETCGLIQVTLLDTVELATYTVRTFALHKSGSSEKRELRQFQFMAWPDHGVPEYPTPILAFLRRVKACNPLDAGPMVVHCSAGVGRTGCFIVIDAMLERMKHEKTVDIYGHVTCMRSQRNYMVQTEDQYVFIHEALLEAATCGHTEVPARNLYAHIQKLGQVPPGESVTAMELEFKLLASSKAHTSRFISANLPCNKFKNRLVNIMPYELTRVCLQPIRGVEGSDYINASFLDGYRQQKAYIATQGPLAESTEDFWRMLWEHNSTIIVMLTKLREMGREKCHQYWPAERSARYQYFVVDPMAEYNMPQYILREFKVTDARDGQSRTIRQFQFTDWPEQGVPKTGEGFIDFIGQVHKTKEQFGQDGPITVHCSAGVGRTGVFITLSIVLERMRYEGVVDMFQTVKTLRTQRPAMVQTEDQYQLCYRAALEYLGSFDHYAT

Row | Compound | IC50 [1] | inhibition [2] | other results
1 | COc1cc(C(=O)OCC(COC(=O)c2cc(Br)c(O)c(OC)c2)OC(=O)c2cc(Br)c(O)c(OC)c2)cc(Br)c1O | 8.45 µM | – | –
2 | O=C(O[C@@H]1OC[C@@H](OC(=O)c2cc(O)c(O)c(Br)c2)[C@H](OC(=O)c2cc(O)c(O)c(Br)c2)[C@H]1OC(=O)c1cc(O)c(O)c(Br)c1)c1cc(O)c(O)c(Br)c1 | 0.2 µM | 99% | –
3 | O=C(OC1OC[C@@H](OC(=O)c2ccc(O)c(O)c2)[C@H](OC(=O)c2ccc(O)c(O)c2)[C@H]1OC(=O)c1ccc(O)c(O)c1)c1ccc(O)c(O)c1 (stereo not given in full) | 3 µM | – | –
4 | O=C(OC[C@H]1OC(OC(=O)c2cc(O)c(O)c(Br)c2)[C@H](OC(=O)c2cc(O)c(O)c(Br)c2)[C@@H]1OC(=O)c1cc(O)c(O)c(Br)c1)c1cc(O)c(O)c(Br)c1 (stereo not given in full) | 0.19 µM | 96.4% | IC50 [3]: 5.94 µM; IC50 [4]: 15.9 µM; IC50 [5]: Not Active; Ratio IC50 (Homo sapiens): 32; inhibition [6]: Active; Activity [7]: Active; Drug uptake [8]: 36.9%; inhibition [9]: Active; inhibition [10]: Active; Activity (C2C12 [11]): Non-Toxic; Activity (C2C12 [12]): Non-Toxic; inhibition [13]: < 25%; inhibition [14]: Active; Drug absorption (C2C12 (Mus musculus)): 74 pmol
5 | COc1cc(C(=O)OC[C@H]2OC(OC(=O)c3cc(Br)c(OC)c(OC)c3)[C@H](OC(=O)c3cc(Br)c(OC)c(OC)c3)[C@@H]2OC(=O)c2cc(Br)c(OC)c(OC)c2)cc(Br)c1OC (stereo not given in full) | 3.41 µM | – | –
6 | CC(C)(C)[Si](C)(C)Oc1cc(C(=O)OCC(COC(=O)c2cc(Br)c(O[Si](C)(C)C(C)(C)C)c(O[Si](C)(C)C(C)(C)C)c2)OC(=O)c2cc(Br)c(O[Si](C)(C)C(C)(C)C)c(O[Si](C)(C)C(C)(C)C)c2)cc(Br)c1O[Si](C)(C)C(C)(C)C | – | 12% | –
7 | O=C(OCC(COC(=O)c1cc(O)c(O)c(Br)c1)OC(=O)c1cc(O)c(O)c(Br)c1)c1cc(O)c(O)c(Br)c1 | 0.24 µM | 95.5% | IC50 [3]: 1.98 µM; IC50 [4]: 4.53 µM; IC50 [5]: Not Active; Ratio IC50 (Homo sapiens): 8; inhibition [13]: < 25%
8 | CC(C)(C)[Si](C)(C)Oc1cc(C(=O)OC[C@H]2OC(OC(=O)c3cc(Br)c(O[Si](C)(C)C(C)(C)C)c(O[Si](C)(C)C(C)(C)C)c3)[C@H](OC(=O)c3cc(Br)c(O[Si](C)(C)C(C)(C)C)c(O[Si](C)(C)C(C)(C)C)c3)[C@@H]2OC(=O)c2cc(Br)c(O[Si](C)(C)C(C)(C)C)c(O[Si](C)(C)C(C)(C)C)c2)cc(Br)c1O[Si](C)(C)C(C)(C)C (stereo not given in full) | – | 43.6% | –
9 | COc1cc(C(=O)OC[C@H]2OC(OC(=O)c3cc(Br)c(O)c(OC)c3)[C@H](OC(=O)c3cc(Br)c(O)c(OC)c3)[C@@H]2OC(=O)c2cc(Br)c(O)c(OC)c2)cc(Br)c1O (stereo not given in full) | 1.5 µM | – | –
10 | CC(C)(C)[Si](C)(C)Oc1cc(C(=O)OC2OC[C@@H](OC(=O)c3cc(Br)c(O[Si](C)(C)C(C)(C)C)c(O[Si](C)(C)C(C)(C)C)c3)[C@H](OC(=O)c3cc(Br)c(O[Si](C)(C)C(C)(C)C)c(O[Si](C)(C)C(C)(C)C)c3)[C@H]2OC(=O)c2cc(Br)c(O[Si](C)(C)C(C)(C)C)c(O[Si](C)(C)C(C)(C)C)c2)cc(Br)c1O[Si](C)(C)C(C)(C)C (stereo not given in full) | – | 41.9% | –
11 | COc1cc(C(=O)O[C@@H]2OC[C@@H](OC(=O)c3cc(Br)c(O)c(OC)c3)[C@H](OC(=O)c3cc(Br)c(O)c(OC)c3)[C@H]2OC(=O)c2cc(Br)c(O)c(OC)c2)cc(Br)c1O | 0.75 µM | – | –
12 | O=C(OCC(COC(=O)c1ccc(O)c(O)c1)OC(=O)c1ccc(O)c(O)c1)c1ccc(O)c(O)c1 | 12.3 µM | – | –
13 | COc1cc(C(=O)OCCOC(=O)c2cc(Br)c(OC)c(OC)c2)cc(Br)c1OC | > 20 µM | – | –
14 | CC(C)(C)[Si](C)(C)Oc1cc(C(=O)O)cc(Br)c1O[Si](C)(C)C(C)(C)C | – | 24.2% | –
15 | O=C(OCCOC(=O)c1cc(O)c(O)c(Br)c1)c1cc(O)c(O)c(Br)c1 | – | 25% | –
16 | O=C(OC[C@H]1OC(OC(=O)c2ccc(O)c(O)c2)[C@H](OC(=O)c2ccc(O)c(O)c2)[C@@H]1OC(=O)c1ccc(O)c(O)c1)c1ccc(O)c(O)c1 (stereo not given in full) | 2.2 µM | – | –
17 | COc1cc(C(=O)OC2OC[C@@H](OC(=O)c3cc(Br)c(OC)c(OC)c3)[C@H](OC(=O)c3cc(Br)c(OC)c(OC)c3)[C@H]2OC(=O)c2cc(Br)c(OC)c(OC)c2)cc(Br)c1OC (single isomer, unassigned) | 1.11 µM | – | Activity [7]: inactive
18 | COc1cc(C(=O)OCC(COC(=O)c2cc(Br)c(OC)c(OC)c2)OC(=O)c2cc(Br)c(OC)c(OC)c2)cc(Br)c1OC | > 20 µM | – | Activity [7]: inactive
19 | CC(C)(C)[Si](C)(C)Oc1cc(C(=O)OCCOC(=O)c2cc(Br)c(O[Si](C)(C)C(C)(C)C)c(O[Si](C)(C)C(C)(C)C)c2)cc(Br)c1O[Si](C)(C)C(C)(C)C | – | 32.8% | –
20 | COc1cc(C(=O)OCCOC(=O)c2cc(Br)c(O)c(OC)c2)cc(Br)c1O | > 20 µM | – | –
21 | O=C(OCCOC(=O)c1ccc(O)c(O)c1)c1ccc(O)c(O)c1 | > 20 µM | – | –
